An excerpt weighted towards active compounds, which were near 2.9% of everything screened.
TRPC6 activator – activators of mouse TRPC6 channel; Q61143; HEK293-TRPC6 membrane potential dye fluorescence; active compounds read high; B-score at 10 µM; actives 0.13% (n = 310,000);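 active = B-score of the integrated fluorescence ratio above library mean plus 3 SD, and starting fluorescence ratio within library mean plus 5 SD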;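 also: higher score means more depolarization so channel activation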
TRPC4 inh – blocks the mouse TRPC4 cation channel. actives 0.39% (n = 300,000). HEK293 TRPC4beta/mu-opioid, DAMGO-evoked Fluo4 calcium flux; active compounds read low. B-score at 10 µM. Q9QUQ5. AID 2247;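 active = B-score over 3 SD under the library average, no early fluorescence shift, positive overall ratio signal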
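Assay system – HEK293 line stably carrying TRPC4beta and mu-opioid receptor · Doses – single dose · Detection – Fluo4 calcium-dye fluorescence, kinetic read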
Kir21 block – Kir2.1 (mouse) channel inhibition; P35561; HEK293-Kir2.1, FluxOR thallium flux fluorescence; active compounds read low; B-score at 10 µM; actives 0.85% (n = 310,000);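 active = fluorescence ratio B-score at or below minus 3 SD of library scores, with starting-brightness B-score within 2 SD, cut at about -4.2 in these data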;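 also: channel flux triggered by added potassium and thallium sulfate stimulus; B-score of peak minus minimum fluorescence over baseline after thallium stimulus; more negative B-score means stronger Kir2.1 block with less thallium influx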
Target sequence (P35561 whole entry, looked up): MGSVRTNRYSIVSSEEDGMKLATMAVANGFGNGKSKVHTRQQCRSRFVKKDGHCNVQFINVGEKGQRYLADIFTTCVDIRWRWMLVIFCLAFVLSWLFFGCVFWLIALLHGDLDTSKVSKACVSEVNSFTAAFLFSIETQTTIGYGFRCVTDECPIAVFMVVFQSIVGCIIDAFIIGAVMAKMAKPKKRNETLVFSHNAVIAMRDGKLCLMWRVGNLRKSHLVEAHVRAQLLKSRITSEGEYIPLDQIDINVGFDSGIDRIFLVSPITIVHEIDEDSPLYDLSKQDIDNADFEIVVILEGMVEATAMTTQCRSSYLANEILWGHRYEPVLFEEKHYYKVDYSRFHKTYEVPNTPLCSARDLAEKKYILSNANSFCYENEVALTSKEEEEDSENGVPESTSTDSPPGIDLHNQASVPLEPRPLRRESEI
TRPC6 inh – mouse TRPC6 channel inhibition. HEK293-TRPC6, membrane potential dye, ACh-evoked depolarization; active compounds read low. Q61143. B-score at 10 µM. actives 1.1% (n = 310,000). AID 2553;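 active = B-score under library mean minus 3 SD, initial fluorescence not abnormally high, positive integrated signal ratio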;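 also: B-score derived from integrated fluorescence ratio over the kinetic read; more negative B-score means stronger inhibition of depolarization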
TRPC4 act – activators of mouse TRPC4 channel. Q9QUQ5. HEK293 TRPC4beta/mu-opioid, Fluo4 calcium fluorescence; active compounds read high. B-score at 10 µM. actives 0.49% (n = 310,000);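 active = B-score above 5 SD of library B-scores, and initial fluorescence ratio not above library mean plus 5 SD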;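 also: positive B-score marks a calcium rise read as TRPC4 activation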
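Material: HEK293 stable line with TRPC4beta plus mu-opioid receptor; technique: Fluo4 calcium-sensitive dye fluorescence, kinetic, 1 Hz baseline; timing: Fluo4 dye loading 45 min at room temperature, 110 s recording; controls: assay buffer as low control, maximal DAMGO as high control; read-out: integrated baseline-normalised fluorescence ratio, converted to per-well B score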
TRPC4 potent – TRPC4 (mouse) allosteric potentiation | Q9QUQ5 | HEK293 TRPC4beta/mu-opioid, DAMGO EC20, Fluo-4 Ca2+ flux; active compounds read high | B-score at 10 µM | actives 0.42% (n = 310,000);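 active = B-score of calcium response area above 5 SD of library B-scores, with initial fluorescence ratio within 5 SD of library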
TRPC4 sel inh 2 – mouse TRPC4 off-target activity of TRPC6 inhibitors, second screen | shares compounds with TRPC6 inh | inhibition, % at 10 µM | HEK293 TRPC4/MOR, membrane potential dye fluorescence; channel activated by saturating DAMGO dose | actives 42% (n = 920);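 active = compounds whose fluorescence signal differed from control wells by over 3 SD, either direction, in both duplicate plates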
TRPC4 spec – selectivity of TRPC6 inhibitors: effect on mouse TRPC4 | activity change, negative = inhibition, % at 10 µM | HEK293 TRPC4/mu-opioid, membrane potential fluorescence | AID 2777 | shares compounds with TRPC6 inh | actives 61% (n = 920);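 active = rise or fall in signal beyond 3 SD of buffer-only wells in both replicate plates, either sign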;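 also: integrated kinetic ratio of fluorescence range over baseline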
HEK293 MPD ctr 2-1 – second counter-screen for TRPC6 inhibitors: parental HEK293 cells. shares compounds with TRPC6 inh. parental HEK293 membrane potential dye fluorescence; maximal acetylcholine challenge after compound addition. actives 31% (n = 920). signal change vs control, % at 10 µM;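 active = membrane potential signal moving either way by over 3 SD of the maximum-effect control, in both duplicate plates, meaning non-specific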
HEK293 MPD ctr-1 – checks TRPC6 inhibitor effects in parental HEK293 cells; shares compounds with TRPC6 inh; parental HEK293 membrane potential dye fluorescence; membrane potential signal change, % at 10 µM; actives 60% (n = 920); AID 2780;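 active = membrane potential signal shifting up or down by more than 3 SD of buffer-only wells, on both duplicate plates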
HEK293 MPD ctr-2 – parental HEK293 nonspecific activity of TRPC6 modulators | membrane potential signal change, % at 10 µM | membrane potential dye fluorescence | AID 488924 | shares compounds with TRPC6 inh | actives 51% (n = 2,400);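 active = membrane potential signal moves up or down beyond 5 SD from buffer-only wells, on both duplicate plates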
HEK293 MPD ctr 2-2 – second check of TRPC6 modulator effects in parental HEK293 cells; shares compounds with TRPC6 inh; membrane potential dye fluorescence; after compound, maximal acetylcholine stimulation; inhibition, % at 10 µM; actives 14% (n = 2,400);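 active = membrane potential signal drops by more than 5 SD from the mean control signal, in both duplicate plates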
TRPC4 ctr mod – mouse TRPC4 off-target activity of TRPC6 modulators; shares compounds with TRPC6 inh; HEK293 TRPC4/mu-opioid, membrane potential fluorescence; percent change from control (negative = decrease, positive = increase), % at 10 µM; actives 69% (n = 2,400);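 active = membrane potential signal moved up or down beyond 5 SD of buffer control wells, in both duplicate plates, actives on both sides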
TRPC4 ctr inh 2 – mouse TRPC4 off-target activity of TRPC6 modulators, second screen. actives 55% (n = 2,400). HEK293 TRPC4/mu-opioid, membrane potential dye fluorescence; stimulated with maximal-effect DAMGO. inhibition, % at 10 µM. shares compounds with TRPC6 inh;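 active = drop in membrane potential signal beyond 5 SD of the control wells in both duplicate plates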;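 also: TRPC4 counter screen for TRPC6 hits run under conditions tuned for TRPC6 not TRPC4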
TRPC6 inh conf – mouse TRPC6 inhibitor confirmation; shares compounds with TRPC6 inh; HEK293-TRPC6, membrane potential dye, ACh-evoked depolarization; inhibition, % at 10 µM; actives 43% (n = 3,300);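 active = fluorescence ratio falls more than 5 SD below the full-stimulation control mean, in both duplicate runs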;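 also: integrated fluorescence ratio of peak minus minimum over baseline after agonist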
TRPC6 act conf – confirmation of mouse TRPC6 activators | shares compounds with TRPC6 inh | HEK293-TRPC6 membrane potential dye fluorescence, FDSS | activation, % at 10 µM | actives 11% (n = 2,800);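 active = ratio signal rise beyond 5 SD above unstimulated control wells' mean, seen in both duplicate runs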
Of the large screens only hits and unclear results are named; the others gave an inactive call (follow-up assays come after a bar, where shown).

Cn1c(/C=C/c2ccccc2)nc2ccccc21	TRPC6 inh -7.9 | TRPC4 sel inh 2 23% | TRPC4 spec 3.3% | HEK293 MPD ctr 2-1 inactive | HEK293 MPD ctr-1 -204% | TRPC6 inh conf inactive | TRPC6 act conf inactive
O=C(CCC(=O)c1cccs1)NNC(=O)c1cccc(Cl)c1	none
O=c1c2cc(Br)ccc2nc2n1CCCCC2	TRPC6 inh -7.8 | TRPC4 sel inh 2 inactive | TRPC4 spec inactive | HEK293 MPD ctr 2-1 inactive | HEK293 MPD ctr-1 inactive | TRPC6 inh conf inactive | TRPC6 act conf inactive
COc1cccc(C(=O)Nc2ccc3nc(N4CCOCC4)cc(C)c3c2)c1	TRPC6 inh -5.9 | HEK293 MPD ctr-2 -154% | HEK293 MPD ctr 2-2 inactive | TRPC4 ctr mod -26% | TRPC4 ctr inh 2 30% | TRPC6 inh conf inactive | TRPC6 act conf inactive
NCCSc1c(-c2ccc(Cl)cc2)[nH]c2ccccc12	Kir21 block -9.88, TRPC6 inh -6.69, TRPC4 act 129 | TRPC4 sel inh 2 23.0% | TRPC4 spec -11.7% | HEK293 MPD ctr 2-1 inactive | HEK293 MPD ctr-1 -323.0% | TRPC6 inh conf 68.6% | TRPC6 act conf inactive
Cc1ccc(-c2nnc3ccc(SC(C)C(=O)O)nn23)cc1 (centres undefined)	none
S=C(NCCc1c[nH]c2ccccc12)NC1CCCC1	none
Cc1cccc(-c2c3c(=O)n(C)c(=O)n(C)c3cn2CCO)c1	none
OCCCCCN=c1cc(-c2ccccc2)oc2ccc(Cl)cc12	TRPC6 inh -8 | TRPC4 sel inh 2 57% | TRPC4 spec -26% | HEK293 MPD ctr 2-1 31% | HEK293 MPD ctr-1 -432% | TRPC6 inh conf 74% | TRPC6 act conf inactive
Cc1cc(C)c(OCCCNC2CCCC2)c(Br)c1	TRPC6 activator 11.6, TRPC6 inh -5.4 | HEK293 MPD ctr-2 201.0% | HEK293 MPD ctr 2-2 inactive | TRPC4 ctr mod 43.0% | TRPC4 ctr inh 2 53.5% | TRPC6 inh conf inactive | TRPC6 act conf 93.5%
O=c1c2c3c(sc2n2cnnc2n1-c1ccccc1)N(Cc1ccccc1)CCC3	TRPC6 inh -7 | TRPC4 sel inh 2 inactive | TRPC4 spec -20% | HEK293 MPD ctr 2-1 inactive | HEK293 MPD ctr-1 -271% | TRPC6 inh conf inactive | TRPC6 act conf inactive
CCOC(=O)c1nn(-c2c(C)n(C)n(-c3ccccc3)c2=O)cc1O	none
O=c1cc(CNc2ccc(Br)cc2)nc2sccn12	TRPC6 inh -7 | HEK293 MPD ctr-2 inactive | HEK293 MPD ctr 2-2 inactive | TRPC4 ctr mod inactive | TRPC4 ctr inh 2 inactive | TRPC6 inh conf inactive | TRPC6 act conf inactive
CCC(C)c1c(O)nc(SCC(=O)N2CCCCCC2)[nH]c1=O (centres undefined)	none
COc1cc(O)c(C(CCN2CCCC(C)C2)c2ccc(N(C)C)cc2)c(OC)c1 (centres undefined)	TRPC6 inh -7 | TRPC4 sel inh 2 61.5% | TRPC4 spec inactive | HEK293 MPD ctr 2-1 inactive | HEK293 MPD ctr-1 inactive | TRPC6 inh conf inactive | TRPC6 act conf inactive
O=C(NC(=S)NNC(=O)c1cccs1)c1ccco1	none
COc1cc(CNCc2ccccn2)ccc1OCC(N)=O	none
COC(=O)c1[nH]c2ccc(Br)cc2c1NC(=O)CN1CCN(C2CCCCC2)CC1	TRPC6 inh -16.8 | TRPC4 sel inh 2 29.5% | TRPC4 spec -24.1% | HEK293 MPD ctr 2-1 20.0% | HEK293 MPD ctr-1 -268.5% | TRPC6 inh conf 94.1% | TRPC6 act conf inactive
O=C(N/N=C/c1ccccc1C(=O)O)c1cccc(S(=O)(=O)Nc2cc(Cl)ccc2Cl)c1	none
O=C(CSc1ncccn1)N1CCN(C(c2ccccc2)c2ccccc2)CC1	TRPC6 inh -7.9 | TRPC4 sel inh 2 inactive | TRPC4 spec 1.9% | HEK293 MPD ctr 2-1 inactive | HEK293 MPD ctr-1 1.4% | TRPC6 inh conf 76%
Cc1ccc(NC(=O)OCCN2CCN(S(=O)(=O)c3ccc(C)cc3)CCC2=O)cc1	none
Cc1c(CCOC(=O)c2ccccc2)sc[n+]1Cc1ccccc1	TRPC6 inh -9.46 | TRPC4 sel inh 2 inactive | TRPC4 spec inactive | HEK293 MPD ctr 2-1 42.5% | HEK293 MPD ctr-1 inactive | TRPC6 inh conf 61.3% | TRPC6 act conf inactive
CC1(C)CC(=O)C2=C(C1)NC1=C(C(=O)c3ccccc31)C2c1cc([N+](=O)[O-])ccc1O (centres undefined)	TRPC6 inh -5.4 | HEK293 MPD ctr-2 inactive | HEK293 MPD ctr 2-2 inactive | TRPC4 ctr mod -13% | TRPC4 ctr inh 2 66% | TRPC6 inh conf 42% | TRPC6 act conf inactive
CC1CCN(C(=O)c2ccc3c(c2NCCO)C(=O)c2ccccc2C3=O)CC1	TRPC6 inh -7.7 | HEK293 MPD ctr-2 -209% | HEK293 MPD ctr 2-2 inactive | TRPC4 ctr mod -35% | TRPC4 ctr inh 2 76% | TRPC6 inh conf 51% | TRPC6 act conf inactive
